# Assay outcomes from PubChem.
# EP2 modulator: EP2 receptor modulators, cAMP readout, primary screen, cell-based, HTRF cAMP, PGE2 stimulation | Prostaglandin E2 receptor EP2 subtype (Homo sapiens), P43116 | EP2-expressing cells, cAMP HTRF FRET, PGE2 co-stimulation | induction, % at 25 µM | 0.83% of 260,000 active | AID 940, 2007;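 active means compounds whose cAMP rise, as percent of the full-agonist control response, exceeds 60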;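 further: rat C6 glioma line stably carrying human EP2 under a CMV promoter; the protocol text gives 20 µM as final concentration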
# Target sequence (P43116 whole entry, looked up): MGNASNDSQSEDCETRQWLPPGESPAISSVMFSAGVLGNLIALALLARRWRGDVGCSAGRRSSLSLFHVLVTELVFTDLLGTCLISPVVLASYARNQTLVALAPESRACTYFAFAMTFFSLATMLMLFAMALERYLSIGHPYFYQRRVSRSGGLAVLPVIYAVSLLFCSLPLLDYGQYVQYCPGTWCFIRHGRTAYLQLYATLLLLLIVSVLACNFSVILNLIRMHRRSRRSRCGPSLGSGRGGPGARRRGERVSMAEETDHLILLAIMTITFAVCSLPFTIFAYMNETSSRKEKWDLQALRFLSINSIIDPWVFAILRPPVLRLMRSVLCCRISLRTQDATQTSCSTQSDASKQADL
# PHOSPHO1 inh: PubChem AID 1565. Phosphoethanolamine/phosphocholine phosphatase (Homo sapiens), Q8TCT1. recombinant PHOSPHO1, absorbance phosphatase assay. inhibition, % at 13.3 µM. 1.1% of 290,000 active; in the data active means inhibition above about 60%
# Target sequence (Q8TCT1 whole entry, looked up): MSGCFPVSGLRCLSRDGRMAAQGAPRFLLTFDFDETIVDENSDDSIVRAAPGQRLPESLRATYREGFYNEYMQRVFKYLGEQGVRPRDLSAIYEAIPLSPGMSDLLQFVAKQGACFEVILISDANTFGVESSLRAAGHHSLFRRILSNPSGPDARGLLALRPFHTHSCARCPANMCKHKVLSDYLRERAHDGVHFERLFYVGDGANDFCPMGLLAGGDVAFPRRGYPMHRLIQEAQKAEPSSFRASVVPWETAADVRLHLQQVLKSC
# PGE2 EP2 inh: human EP2 receptor antagonists, primary screen, TR-FRET cAMP, C6 glioma cells; Prostaglandin E2 receptor EP2 subtype (Homo sapiens), P43116; inhibition, % at 25 µM; 0.52% of 260,000 active; C6 glioma cells expressing human EP2; cells stimulated with saturating PGE2;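 active means percent inhibition above 40 after rounding to a whole number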;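 further: rat C6 glioma host cells with rolipram phosphodiesterase inhibitor present; the protocol text gives 20 µM as final concentration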
# PfG6PD inh: PfG6PD enzyme inhibitors, primary screen, biochemical, fluorescence intensity, uHTS; AID 504690, 2011; inhibition, % at 20 µM; glucose-6-phosphate dehydrogenase-6-phosphogluconolactonase (Plasmodium falciparum 3D7); 0.78% of 350,000 active; PfGluPho enzyme, NADPH resazurin-diaphorase fluorescence;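 active means inhibition reaching at least a set limit at 20 µM in the primary screen, cut at about 59% in these data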
# Tb hexokinase: Trypanosoma brucei hexokinase 1 inhibitors, primary screen, biochemical, G6PDH-coupled NADH absorbance, MLSCN library. 0.11% of 220,000 active. recombinant TbHK1, G6PDH-coupled NADH A340. hexokinase 1 [Trypanosoma brucei]. inhibition, % at 10 µM;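 active means inhibition of 50% or more in the single-dose primary screen; inactive means inhibition below 50%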
# HKDC1 inhibitor: HKDC1 hexokinase inhibitors, primary screen, biochemical, fluorescence, uHTS; recombinant HKDC1, G6PDH/diaphorase resazurin coupled fluorescence; inhibition, % at 20 µM; Q2TB90; 0.16% of 340,000 active;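 active means inhibition above about 35% when tested at 20 µM, limit read from the data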
#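 Test system: Recombinant HKDC1 (HK5) hexokinase enzyme, produced in-house | Input: HKDC1 at 5 µg/mL | Buffer or medium: Tris pH 8.0 buffer with MgCl2, Tween-20, BSA, BME | Schedule: 90 min reaction incubation at room temperature, dark | Technique: Resazurin-to-resorufin fluorescence via G6PDH and diaphorase coupling, 525/613 nm | Controls: DMSO wells with and without enzyme mix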
# Numbers stand for hits; 0 = inactive; - = no result given. A selection: hits, their analogues and other compounds. The true share with any hit is near 2.5%.
SMILES,EP2 modulator,PHOSPHO1 inh,PGE2 EP2 inh,PfG6PD inh,Tb hexokinase,HKDC1 inhibitor
CC(C)C(=O)c1cn(CC(=O)NCCc2ccccc2)c2ccccc12,0,-,0,-,-,-
COc1cc(/C=N/n2c(-c3ccccc3)n[nH]c2=S)ccc1O,0,103,0,0,0,0
CCc1nc(SCC(=O)c2ccccc2)c2c(=O)n(C)c(=O)n(C)c2n1,0,0,0,0,0,0
CCOc1ccc(CNCCNC(=O)c2ccco2)cc1,0,-,0,-,-,-
COc1ccc(N/C=C(\C#N)c2nc3ccccc3n2C)c(OC)c1,63,0,0,0,0,0
COc1cc(CNCc2ccco2)ccc1OCc1ccccc1,0,0,0,0,0,0
O=C(O)Cc1cc(Cl)ccc1O,0,-,0,-,-,-
COc1ccccc1NC(=O)N(Cc1ccccc1)c1ccccn1,61,0,0,0,0,0
O=C(NC1(c2ccccc2F)CCCC1)c1cc(-c2ccccn2)n[nH]1,0,-,0,-,-,-
O=C(NC1CCCc2c1cnn2-c1ccc(F)cc1F)c1ccccn1 (stereo not given),0,0,45,0,0,0
Cc1nc(-n2nnc3ccccc32)c2c3c(sc2n1)CCCC3,61.1,0,0,0,0,0
COc1ccc(-c2nc(CS(=O)CC(=O)NC3CCCC3)c(C)o2)cc1 (stereo not given),-,70,-,0,-,0
CCN(CC)CCNC(=O)c1cc(Br)c(N)cc1OC,0,-,0,0,-,0
O=C(NC1CCCC1)c1ccccc1OCc1ccccc1,62,0,0,0,0,0
CCCc1cc(=O)[nH]c(Nc2ccc(N3CCCCC3)cc2)n1,0,0,0,0,0,0
NC(=O)CN1CCC(O)(c2ccc3c(c2)OCO3)CC1,0,-,0,-,-,-
Cc1cc(C)nc(NS(=O)(=O)c2ccc(NC(=O)CSc3nc(-c4ccccc4)c(C#N)c(=O)[nH]3)cc2)n1,62,0,0,0,0,0
CCC(C)NC(=O)c1cc2c(=O)n3ccccc3nc2s1 (stereo not given),-,60.6,-,0,-,0
CCOc1ccccc1NC(=O)CCS(=O)(=O)c1cccs1,-,0,-,0,-,0
O=c1c(C(c2ccc(O)cc2)c2c(O)nc3n(c2=O)CCCS3)c(O)nc2n1CCCS2,0,65,0,0,0,0
CCCC[n+]1ccn(-c2nc3ccccc3nc2[N-]S(=O)(=O)c2cccs2)c1,0,76.8,0,0,0,0
Cc1cc(C)n(CC(=O)N/N=C/c2ccc(C)o2)n1,0,62,0,0,0,0
O=C(CN1C(=O)/C(=C/c2ccccc2Cl)SC1=S)NC1C=CS(=O)(=O)C1 (stereo not given),-,75,-,0,-,0
Cc1cc(C(=O)NCC(C)n2nc(C)cc2C)c2cccc(Cl)c2n1 (stereo not given),0,-,0,-,-,-
C[N+]1(CCC(=O)c2ccco2)CC2CCC(CC2)C1 (stereo not given),0,-,45,-,-,-
SMILES,EP2 modulator,PHOSPHO1 inh,PGE2 EP2 inh,PfG6PD inh,Tb hexokinase,HKDC1 inhibitor
CCCc1nnc(NC(=O)CN2C(=O)c3ccccc3C2=O)s1,0,85.8,0,0,0,0
CC1=NC(=O)C(N=O)N1c1ccccc1 (stereo not given),0,-,50.8,-,-,-
CCCc1cc(C(=O)NNC(=S)NCC2CCCO2)cs1 (stereo not given),0,0,0,0,0,0
Nc1nc(-c2cccc([N+](=O)[O-])c2)cc(-c2cc(-c3cccc([N+](=O)[O-])c3)nc(N)n2)n1,0,-,43.8,-,-,-
O=S(=O)(NCc1ccc2c(c1)OCO2)c1ccc(S(=O)(=O)NCC2CCCO2)cc1 (stereo not given),0,-,0,-,-,-
Nn1c(SCC(=O)NC(=O)NCc2ccco2)nnc1-c1ccc(OC(F)F)cc1,0,93.0,-,0,0,0
COc1ccc(/C=C(\NC(=O)c2ccco2)C(=O)NCC(=O)O)cc1,0,-,0,-,-,-
N[C@@H](CSC1(c2ccc(Cl)cc2)c2ccccc2-c2ccccc21)C(=O)O,0,-,44,-,-,-
COc1ccc(-c2nnc(SCc3csc(N)n3)n2C)cc1,0,73,0,0,0,0
Cc1occc1-c1nnc(SCC(N)=O)n1Cc1ccco1,0,-,0,-,-,-
O=C(NNC(=S)Nc1ccc(F)cc1)c1ccccc1OC(F)F,0,88.2,0,0,0,0
O=C(Cc1ccsc1)N1CCC(c2nc3sc4c(c3c(=O)[nH]2)CCCC4)CC1,0,-,-,-,-,-
COc1ccc(CC(C#N)C(=O)Nc2cccc(C)n2)cc1 (stereo not given),0,-,0,-,-,-
COc1ccc(CNc2nc3ccccc3n2C)c(OC)c1,0,0,0,0,0,0
CC(C)(C)c1nc(S(=O)(=O)c2ccc(Cl)cc2)c(N2CCOCC2)o1,0,63,0,0,0,0
O=C(Nc1nc2ccsc2c(=O)s1)c1ccc(Cl)cc1,0,0,43.2,0,0,0
Cc1ccc(/C=C/C(=O)c2ccc(C)cc2)cc1,0,0,0,0,0,0
CCc1cc(C(=O)NNC(=S)Nc2cccc(C)c2)cs1,0,0,0,0,0,0
Cc1cc(C)c(NC(=O)COc2cccc(-n3cnnn3)c2)c(C)c1,0,-,0,-,-,-
COc1ccc(C(CC(=O)c2ccc(C)cc2)Sc2ccccc2N)cc1 (stereo not given),-,-,-,0,-,-
COC(=O)C1=NN(c2ccccc2)C2(S1)SC(C(C)=O)=C(C)N2c1ccccc1 (stereo not given),0,0,0,0,0,0
CCc1nnc(NC(=O)CSc2nnc(COc3ccccc3)n2CC)s1,0,-,0,-,-,-
Cc1ccc(N/N=C/c2c(O)cc(C)oc2=O)cc1,0,88,0,0,0,0
Cc1[nH]n(C(C)(C)C)c(=O)c1Sc1ccccc1,0,94.5,0,0,0,0
Cc1cc(-n2c(C)cc(C(=O)CSc3nnnn3-c3ccccc3)c2C)no1,0,0,0,0,0,0
SMILES,EP2 modulator,PHOSPHO1 inh,PGE2 EP2 inh,PfG6PD inh,Tb hexokinase,HKDC1 inhibitor
CC(=O)C1=C(C)NC(SCC(=O)c2ccc(Cl)cc2Cl)=C(C#N)C1c1ccco1 (stereo not given),0,74,0,0,0,0
CC(=O)n1c2ccccc2c2ccccc21,0,0,0,0,0,0
CCC(Sc1nnc(-c2ccc(C)c(Cl)c2)n1CC)C(=O)Nc1nccs1 (stereo not given),0,62,0,0,0,0
C=CCN1CCN(C(c2ccc(OCC)cc2)c2nnnn2CCOC)CC1 (stereo not given),0,-,0,-,-,-
COCCn1nnnc1C(c1cc2cc(OC)ccc2[nH]c1=O)N1CCOCC1 (stereo not given),0,-,0,-,-,-
CCn1c2cc(C)oc2c2cnn(CC(=O)NCc3cccs3)c(=O)c21,0,-,-,-,-,-
COc1ccc(Nc2ccccc2C(=O)O)cc1,0,0,0,0,0,0
O=C(Nc1ccc(Cl)cc1)N1CCN(C(=O)C2CCCO2)CC1 (stereo not given),-,63,-,0,-,0
